Most compounds without a hit are left out; they make up all but 4% or so of the library.
KCNQ1 inh: human KCNQ1 channel inhibition | P51787 | CHO-K1 KCNQ1, FluxOR thallium flux fluorescence; hits give high values | B-score at 10 µM | hit rate 1.3% among 310,000 | AID 2642;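 active = compounds whose thallium flux B-score, printed positive for inhibition, exceeds three library SD while starting fluorescence stays within three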;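 also: channel opened by potassium depolarization with thallium stimulus after 20 min compound exposure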
KCNK3 block: human KCNK3 channel inhibition, primary screen. O14649. B-score at 10 µM. CHO-KCNK3 thallium flux, FluxOR fluorescence; hits give low values. hit rate 0.84% among 340,000;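 active = B-score under library mean minus 4 SD, starting fluorescence ratio at most library mean plus 5 SD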;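 also: more negative B-score means stronger inhibition of thallium flux through KCNK3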
Target sequence (O14649 whole entry, looked up): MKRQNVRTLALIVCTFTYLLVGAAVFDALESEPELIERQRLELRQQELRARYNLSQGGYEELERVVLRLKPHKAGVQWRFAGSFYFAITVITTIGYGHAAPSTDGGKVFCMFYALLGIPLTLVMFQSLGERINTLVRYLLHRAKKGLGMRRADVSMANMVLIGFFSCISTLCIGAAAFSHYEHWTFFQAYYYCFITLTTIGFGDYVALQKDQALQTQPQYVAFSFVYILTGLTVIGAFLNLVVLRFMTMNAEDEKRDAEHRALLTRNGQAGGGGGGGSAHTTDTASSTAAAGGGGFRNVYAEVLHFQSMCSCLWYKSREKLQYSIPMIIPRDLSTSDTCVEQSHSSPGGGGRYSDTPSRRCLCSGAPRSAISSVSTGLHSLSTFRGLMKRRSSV
KCNK9 inh: inhibitors of human KCNK9 two-pore domain potassium channel | Q9NPC2 | HEK293 KCNK9, FluxOR thallium flux fluorescence; hits give low values | B-score at 10 µM | hit rate 1.2% among 310,000;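 active = ratio B-score over 3 SD below the library mean, with starting fluorescence within 5 SD of its mean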;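 also: negative B-score means less thallium flux so channel inhibition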
PHOSPHO1 inh: PHOSPHO1 (human) inhibition; Q8TCT1; recombinant PHOSPHO1, absorbance phosphatase assay; inhibition, % at 13.3 µM; hit rate 1.1% among 290,000; in the data active = inhibition above about 60%
KCNQ1 pot: human KCNQ1 channel potentiation or activation; AID 2648; CHO-K1 KCNQ1, thallium flux FluxOR fluorescence; hits give high values; hit rate 0.35% among 310,000; B-score at 10 µM;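 active = fluorescence ratio B-score, a plate-corrected score, at least three library SD, with initial intensity B-score within 5 SD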
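Schedule – 37 °C overnight plating, 90-min dark dye load, 20-min compound pretreatment · System – stable KCNQ1 CHO-K1 line · Probe or stimulus – thallium- and potassium-containing depolarizing buffer · Measured by – kinetic FluxOR fluorescence, 10 s baseline plus 110 s post-stimulus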
hERG protect: shields human hERG channel from block by proarrhythmic agents | CHO-hERG, FluxOR thallium flux, dofetilide IC70 present | activation (rescue from dofetilide block), less the hit threshold, % at 10 µM | hit rate 0.51% among 310,000 | AID 1511;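 active = activation above the mean of controls blocked by dofetilide plus 5 SD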;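 also: thallium influx through hERG after potassium depolarization seen as dye fluorescence rise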
Numbers without * were called inactive; i = inactive; . = no result shown.

SMILES	KCNQ1 inh	KCNK3 block	KCNK9 inh	PHOSPHO1 inh	KCNQ1 pot	hERG protect
COc1ccc(NC(=S)Nc2cc(-c3ccccc3)[nH]n2)cc1Cl	i	i	i	69*	i	-6
O=C1CC(O)(C(F)(F)F)Oc2c1ccc1ccccc21 (centres undefined)	i	i	i	-8	8*	6.8*
CC(NC(=O)NC1CCCCC1)c1ccc2c(c1)OCO2 (centres undefined)	i	i	i	41	i	11*
Cc1cccc2c1-c1sc(C(=O)Nc3cccnc3)cc1CO2	i	i	-7.2*	15	i	-11
CCCC(=O)Nc1c2c(nc3ccccc13)N(c1ccccc1)CC2	i	-9.3*	i	-13	i	-3
CCOC(=O)C(NC(=O)c1ccccc1OCC)(Nc1ncccn1)C(F)(F)F (centres undefined)	i	i	i	-2	i	-5
COCCn1nnnc1C(c1cccs1)N1CCN(c2cc(C)ccc2C)CC1 (centres undefined)	i	-9.2*	-8*	-23	i	-8
CC1(CC(=O)NNC(=O)Nc2ccccc2)OCCCO1	i	i	i	29	i	-10
NC(=O)CSc1nc2ccccc2c(=O)n1Cc1ccco1	i	i	i	-8	i	-5
c1cncc(COC2CCCN(Cc3nc(-c4cccs4)no3)C2)c1 (centres undefined)	i	i	i	46	i	-9
CCCCn1c(=O)[nH]c(=O)c2c1nc(-c1cc(Br)c(OCC)c(OC)c1)n2C	i	i	i	35	i	1
CC(C)NC(=S)Nc1ccc2[nH]c(=O)[nH]c2c1	i	i	i	46	i	-5
CCOc1ccc(-n2cc(C(=O)c3cc(Cl)ccc3O)cc(C#N)c2=O)cc1	8*	i	i	9	i	-8
O=C(OCc1nnc(-c2ccccc2)o1)c1ccc2ccccc2n1	i	i	i	4	i	-7
CCN1C(=O)[C@H]2[C@H]3CN=C(SCc4ccccc4)N3[C@@](Cc3ccccc3)(C(=O)OC)[C@H]2C1=O	.	i	.	.	.	.
CC(C)CC(=O)NC(=S)Nc1nc(-c2ccccc2)cs1	i	i	i	6	9*	0
CCCCCCNC(=O)C(C#N)c1nc2ccccc2nc1N1CCOCC1 (centres undefined)	7*	i	-6.8*	8	i	-2
CC(C)N(CCC(=O)c1ccc2ccccc2c1)Cc1ccccc1	.	i	.	.	.	.
CC1=C(C(=O)OCc2ccc3c(c2)OCO3)C(c2cccc([N+](=O)[O-])c2)NC(=O)N1 (centres undefined)	i	i	i	4	i	-9
CCOC(=O)C1NC(=O)CC1c1ccccc1 (centres undefined)	i	i	i	-23	i	-9
COc1ccc(NC(=O)CSc2nc3nc(-c4cccs4)cc(C(F)(F)F)c3c(=O)[nH]2)c(OC)c1	9*	i	i	6	i	-5
CCOc1cc(/C=C2\C(=O)N(CCc3ccc(OC)c(OC)c3)C(C)=C2C(=O)OC)ccc1O	i	i	i	21	i	-13
OCC1CCCN(C(=S)Nc2ccc(Oc3ccccc3)cc2)C1 (centres undefined)	i	i	i	50	i	-5
Cc1nc2ccccc2n1Cc1ccc(Cl)cc1	6*	i	i	-16	i	-5
Cc1ccc(-n2cc(CN3CCN(c4ccccn4)CC3)c(-c3ccc(F)cc3)n2)cc1	6*	i	i	48	i	-15
SMILES	KCNQ1 inh	KCNK3 block	KCNK9 inh	PHOSPHO1 inh	KCNQ1 pot	hERG protect
N/C(Cc1ccc(Cl)cc1Cl)=N\OC(=O)c1cccs1	i	i	i	22	i	-19
CCc1cc(C(=O)NNC(=S)NC(C)c2ccccc2)cs1 (centres undefined)	i	i	i	65*	i	-13
COc1ccc(-c2cc(C(=O)N3CCN(c4ncccn4)CC3)c3ccccc3n2)cc1OC	.	i	.	.	.	.
O=c1/c(=C\c2cccn2-c2ccccc2)sc2nc3ccccc3n12	.	i	.	23	.	.
O=C(NC(=S)N1CCN(C/C=C/c2ccccc2)CC1)c1c(F)cccc1F	i	i	i	4	7*	-4
CCCCCCOC(=O)C(C#N)c1nc2ccccc2nc1N1CCN(CC)CC1 (centres undefined)	7*	i	i	-1	i	-28
O=C(OCc1ccccc1)c1cccc(-c2nnc(-c3ccccc3)o2)c1	i	i	i	-32	i	-34
O=C1c2ccccc2NC(c2ccc(Br)o2)N1O (centres undefined)	.	i	.	.	.	.
COc1ccc(Oc2ccccc2C#N)cc1	i	i	i	15	i	-12
CC(NS(=O)(=O)c1ccccc1)C(c1cccs1)N1CCN(c2ccccc2)CC1 (centres undefined)	i	i	i	0	i	-5
CCc1ccc(NC(=O)C(=O)NNC(=O)c2cccc(OC)c2)cc1	i	i	i	37	76*	38*
CC(=O)c1cc(CN2CCC(n3nccc3NC(=O)c3ccccc3C)CC2)cs1	i	i	i	23	i	-10
CC(C)(C)CN1CCNC(=O)C1CC(=O)N1CCC(C(=O)N2CCOCC2)CC1 (centres undefined)	i	i	i	-11	i	-20
COc1cc(CSc2nc(-c3ccccc3)cc(=O)[nH]2)cc(OC)c1	i	i	i	30	i	-6
CC(=O)c1c(OC(=O)c2ccc(C)cc2)c2ccccc2n1C	i	i	-7.2*	7	i	-2
CN(C)/N=C/c1ccc(P(c2ccc(/C=N/N(C)C)o2)c2ccc(/C=N/N(C)C)o2)o1	i	i	i	27	i	-4
CC(C)(C)c1cnnn1-c1ccc(NC(=O)c2ccc(Br)o2)cc1	i	i	-7.1*	15	i	-9
COC(=O)c1cc2c([nH]c1=O)CCCC2=O	.	i	.	.	.	.
CC(=O)Nc1ccc(C(=O)COC(=O)CCS(=O)(=O)c2ccccc2)cc1	i	i	i	.	i	-6
CN(CC(=O)Nc1ccc(F)c(F)c1)S(=O)(=O)c1cccc2cccnc12	i	i	i	33	i	-8
COc1ccc(NC(=S)NC(NC(=O)c2cccc3ccccc23)C(Cl)(Cl)Cl)c([N+](=O)[O-])c1 (centres undefined)	i	i	-6.9*	7	i	-2
CCc1ccc(C(N)=S)cc1	i	i	i	16	i	-14
CCCCCC[N+](C)(C)CC/C=C1/c2ccccc2Sc2ccc(Cl)cc21	i	i	-8*	-6	i	-17
O=C(Nc1ccc(Cl)cc1C(F)(F)F)C(Sc1nnc(-c2cccs2)o1)c1ccccc1 (centres undefined)	6*	i	i	4	i	-12
CCOC(=O)c1c(NC(=O)CSc2nnnn2-c2ccc(OC)cc2)sc(C)c1C	i	i	i	87*	i	-3
Cc1ccc(COc2ccsc2-c2n[nH]c(=S)n2C)cc1	i	i	i	107*	i	-15

Screening results: PubChem, several laboratories
